Data: ChEMBL document CHEMBL4406794, “N-(7-Cyano-6-(4-fluoro-3-(2-(3-(trifluoromethyl)phenyl)acetamido)phenoxy)benzo[d]thiazol-2-yl)cyclopropanecarboxamide (TAK-632) Analogues as Novel Necroptosis Inhibitors by Targeting Receptor-Interacting Protein Kinase 3 (RIPK3): Synthesis, Structure-Activity Relationships, and in Vivo Efficacy” (J Med Chem, 2019)
pEC50, pKd: −log10 of the molar value. The source made the active and inactive calls. The rule behind the calls is not given here.

What was measured:
[1] = target: T1, Receptor-interacting serine/threonine-protein kinase 1 (Homo sapiens, UniProt Q13546); experiment: Binding affinity to wild-type human partial length RIPK1 (M1 to K305 residues) expressed in bacterial expression system after 1 hr by quantitative PCR based KINOMEscan assay
T1 sequence (Q13546 whole entry): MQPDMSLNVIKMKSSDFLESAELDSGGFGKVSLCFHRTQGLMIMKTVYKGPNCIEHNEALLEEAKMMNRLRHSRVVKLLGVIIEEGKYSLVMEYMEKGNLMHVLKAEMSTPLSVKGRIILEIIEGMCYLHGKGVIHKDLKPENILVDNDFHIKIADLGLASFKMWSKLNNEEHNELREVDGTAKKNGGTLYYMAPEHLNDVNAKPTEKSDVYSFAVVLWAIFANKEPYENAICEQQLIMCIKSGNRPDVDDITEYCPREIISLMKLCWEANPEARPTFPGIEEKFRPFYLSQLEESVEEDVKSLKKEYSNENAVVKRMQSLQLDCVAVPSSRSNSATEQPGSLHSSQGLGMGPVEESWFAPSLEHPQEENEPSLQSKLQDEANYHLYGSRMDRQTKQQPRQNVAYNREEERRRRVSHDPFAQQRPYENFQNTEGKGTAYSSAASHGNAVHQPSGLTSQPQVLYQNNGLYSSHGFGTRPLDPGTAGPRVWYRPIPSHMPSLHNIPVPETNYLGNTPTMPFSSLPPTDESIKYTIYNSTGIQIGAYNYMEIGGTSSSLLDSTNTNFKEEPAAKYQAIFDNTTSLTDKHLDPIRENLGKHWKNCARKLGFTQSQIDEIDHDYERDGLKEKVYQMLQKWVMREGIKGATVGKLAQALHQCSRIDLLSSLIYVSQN
Outline: (§1)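 KINOMEscan competition binding. Bound kinase eluted with 0.5 μM nonbiotinylated ligand for 30 min and quantified by qPCR. Duplicates averaged.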

[2] = target: Receptor-interacting serine/threonine-protein kinase 3 (Homo sapiens, UniProt Q9Y572); experiment: Binding affinity to wild-type human partial length RIPK3 (M1 to Q307 residues) expressed in bacterial expression system after 1 hr by quantitative PCR based KINOMEscan assay; outline: as §1
[3] = Cytotoxicity against human HT-29 cells measured after 12 hrs by CellTiter-Glo Luminescent assay; assay type: cell-based
[4] = test system: HT-29; experiment: Anti-necroptotic activity in human HT-29 cells assessed as inhibition of […]/SM-164/Z-VAD-fmk-induced necroptosis measured after 16 hrs by celltiter-glo luminescent cell viability assay; settings: HT-29, 16 h
[5] = organism: Homo sapiens; experiment: Selectivity ratio of Kd for human partial length RIPK1 (M1 to K305 residues) expressed in bacterial expression system to Kd for wild-type human partial length RIPK3 (M1 to Q307 residues) expressed in bacterial expression system
[6] = test system: Mus musculus; experiment: (§2) Protection against TNFalpha/Z-VAD-fmk-induced C57BL/6J mouse model of systemic inflammatory response syndrome assessed as increase in body temperature at 5 to 50 mg/kg, po administered via gavage 2 hrs prior to Z-VAD-fmk addition for 15 mins followed by TNFalpha stimulation for 1 hr and subsequent Z-VAD-fmk addition meaured up to 50 hrs post TNFalpha stimulation by electric thermometer; assay type: functional, organism-based
Outline: (§3)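 Female C57BL/6 mice, fasted overnight, n=10 per group. Compound given by oral gavage at 5, 25 or 50 mg/kg 2 h before TNF. z-VAD-fmk 180 µg i.p., then 15 min later mTNF-α 400 µg/kg i.v. in endotoxin-free PBS, then a further 70 µg z-VAD-fmk i.p. 1 h later. Body temperature and survival followed, compared with vehicle by one-way ANOVA.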

[7] = test system: Mus musculus; experiment: as §2, with “mouse survial” for “body temperature”, “stimulation” for “stimulation by electric thermometer”; assay type: functional, organism-based; outline: as §3
[8] = test system: Mus musculus; experiment: as §2, with “syndrome” for “syndrome assessed as increase in body temperature”, “25” for “5 to 50”, “relative to control” for “by electric thermometer”; assay type: functional
Outline: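 Overnight-fasted C57BL/6 female mice, n=10 per group. Test compound was given by oral gavage 2 h before mTNF-α. z-VAD-fmk (180 µg) was injected ip, then 15 min later mTNF-α in endotoxin-free PBS was injected iv (400 µg/kg). A second z-VAD-fmk dose (70 µg) was given ip 1 h after TNF. Body temperature and survival were followed against vehicle. One-way ANOVA was used.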

[9] = test system: Mus musculus; experiment: as §2, with “syndrome” for “syndrome assessed as increase in body temperature”, “100” for “5 to 50”, “relative to control” for “by electric thermometer”; assay type: functional

Sequence of Receptor-interacting serine/threonine-protein kinase 3 (Q9Y572 whole entry, the tested form may be a part): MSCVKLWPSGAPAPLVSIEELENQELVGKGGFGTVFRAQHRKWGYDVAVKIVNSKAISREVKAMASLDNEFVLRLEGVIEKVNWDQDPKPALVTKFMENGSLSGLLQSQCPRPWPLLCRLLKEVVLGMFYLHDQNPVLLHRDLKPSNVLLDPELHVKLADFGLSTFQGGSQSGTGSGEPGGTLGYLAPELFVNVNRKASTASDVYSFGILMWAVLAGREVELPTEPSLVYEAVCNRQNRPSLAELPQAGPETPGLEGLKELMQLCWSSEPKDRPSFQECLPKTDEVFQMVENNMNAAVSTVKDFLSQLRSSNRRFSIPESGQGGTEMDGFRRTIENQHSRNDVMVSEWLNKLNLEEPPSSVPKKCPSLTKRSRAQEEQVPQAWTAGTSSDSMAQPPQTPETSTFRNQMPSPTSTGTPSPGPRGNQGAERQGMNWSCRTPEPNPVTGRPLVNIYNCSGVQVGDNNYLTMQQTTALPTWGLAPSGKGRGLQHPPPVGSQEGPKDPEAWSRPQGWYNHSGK

pKd [1]	pKd [2]	SMILES	CC50 at 12 h [3] [µM]	pEC50 [4]	further results
6.23	6.89	O=C(Cc1ccc(F)c(C(F)(F)F)c1)Nc1cc(Oc2ccc3nc(NC(=O)C4CC4)sc3c2)ccc1F	> 50	6.40	
6.11	6.96	O=C(Cc1cccc([N+](=O)[O-])c1)Nc1cc(Oc2ccc3nc(NC(=O)C4CC4)sc3c2)ccc1F	> 50	6.21	
7.31	6.92	O=C(Cc1cccc(OC(F)(F)F)c1)Nc1cc(Oc2ccc3nc(NC(=O)C4CC4)sc3c2)ccc1F	> 50	7.22	
		O=C(Cc1ccccc1C(F)(F)F)Nc1cc(Oc2ccc3nc(NC(=O)C4CC4)sc3c2)ccc1F		4.95	
		N#Cc1c(Oc2ccc(F)c(NC(=O)c3cccc(C(F)(F)F)c3)c2)ccc2nc(NC(=O)C3CC3)sc12		< 4.70	
		O=C(Cc1cccc(O)c1)Nc1cc(Oc2ccc3nc(NC(=O)C4CC4)sc3c2)ccc1F		< 4.70	
		N#Cc1c(Oc2ccc(F)c(NC(=O)Cc3ccc([N+](=O)[O-])cc3)c2)ccc2nc(NC(=O)C3CC3)sc12		< 4.70	
5.66	7.03	Cc1cccc(NC(=O)Nc2cc(Oc3ccc4nc(NC(=O)C5CC5)sc4c3)ccc2F)c1	> 50	6.24	Ratio [5]: 23.6
		N#Cc1c(Oc2ccc(F)c(NC(=O)Cc3cccc(C(F)(F)F)c3F)c2)ccc2nc(NC(=O)C3CC3)sc12		5.69	
		N#Cc1c(Oc2ccc(F)c(NC(=O)Cc3cccc(F)c3)c2)ccc2nc(NC(=O)C3CC3)sc12		< 4.70	
		O=C(Cc1cc(C(F)(F)F)cc(C(F)(F)F)c1)Nc1cc(Oc2ccc3nc(NC(=O)C4CC4)sc3c2)ccc1F	> 50	5.01	
5.32	5.85	Cn1cc(CC(=O)Nc2cc(Oc3ccc4nc(NC(=O)C5CC5)sc4c3)ccc2F)c2ccccc21	> 50	5.42	
6.11	6.92	N#Cc1cccc(CC(=O)Nc2cc(Oc3ccc4nc(NC(=O)C5CC5)sc4c3)ccc2F)c1	> 50	5.89	
6.49	7.48	Cc1cccc(CC(=O)Nc2cc(Oc3ccc4nc(NC(=O)C5CC5)sc4c3)ccc2F)c1	> 50	6.42	
5.96	7.09	O=C(Cc1ccc2c(c1)OCO2)Nc1cc(Oc2ccc3nc(NC(=O)C4CC4)sc3c2)ccc1F	> 50	5.63	Ratio [5]: 13
		O=C(Cc1cccc(C(F)(F)F)c1Cl)Nc1cc(Oc2ccc3nc(NC(=O)C4CC4)sc3c2)ccc1F		< 4.70	
6.62	7.26	COc1cccc(CC(=O)Nc2cc(Oc3ccc4nc(NC(=O)C5CC5)sc4c3)ccc2F)c1	> 50	6.48	
6.29	7.00	O=C(Cc1cccc(C(F)(F)F)c1F)Nc1cc(Oc2ccc3nc(NC(=O)C4CC4)sc3c2)ccc1F	> 50	6.31	

pKd [1]	pKd [2]	SMILES	CC50 at 12 h [3] [µM]	pEC50 [4]	further results
		O=C(Nc1nc2ccc(Oc3ccc(F)c(NC(=O)C4(c5cccc(C(F)(F)F)c5)CC4)c3)cc2s1)C1CC1	> 50	< 4.70	
		CCCCCCCCC(=O)Nc1nc2ccc(Oc3ccc(F)c(NC(=O)Cc4cccc(C(F)(F)F)c4)c3)c(C#N)c2s1		< 4.70	
		N#Cc1c(Oc2ccc(F)c(NC(=O)Cc3cccc(C(F)(F)F)c3)c2)ccc2nc(NC(=O)c3ccccc3)sc12		< 4.70	
		O=C(Nc1nc2ccc(Oc3ccc(F)c(NCc4cccc(C(F)(F)F)c4)c3)cc2s1)C1CC1		< 4.70	
5.44	7.16	COc1cccc(NC(=O)Nc2cc(Oc3ccc4nc(NC(=O)C5CC5)sc4c3)ccc2F)c1	> 50	5.86	Ratio [5]: 52.1
		CCC(=O)Nc1nc2ccc(Oc3ccc(F)c(NC(=O)Cc4cccc(C(F)(F)F)c4)c3)c(C#N)c2s1		< 4.70	
		O=C(Nc1nc2ccc(Oc3ccc(F)c(NS(=O)(=O)c4cccc(C(F)(F)F)c4)c3)cc2s1)C1CC1		< 4.70	
5.92	7.14	Cc1ccc(CC(=O)Nc2cc(Oc3ccc4nc(NC(=O)C5CC5)sc4c3)ccc2F)cc1C	> 50	5.78	
< 5.30	7.28	CC(=O)c1cccc(NC(=O)Nc2cc(Oc3ccc4nc(NC(=O)C5CC5)sc4c3)ccc2F)c1	> 50	6.00	Ratio [5]: > 94.3
6.32		N#Cc1c(Oc2ccc(F)c(NC(=O)Cc3cccc(C(F)(F)F)c3)c2)ccc2nc(NC(=O)C3CC3)sc12	> 50		Activity [6]: Active; Activity [7]: Active; Activity [8]: 20%; Activity [9]: 70%
6.66	6.55	O=C(Cc1cccc(C(F)(F)F)n1)Nc1cc(Oc2ccc3nc(NC(=O)C4CC4)sc3c2)ccc1F	> 50	6.49	
		O=C(Cc1ccccn1)Nc1cc(Oc2ccc3nc(NC(=O)C4CC4)sc3c2)ccc1F		5.08	
		N#Cc1c(Oc2ccc(F)c(NC(=O)Cc3cccc(C(F)(F)F)c3)c2)ccc2nc(NC(=O)OCc3ccccc3)sc12		< 4.70	
		O=C(Cc1cccc(C(F)(F)F)c1)Nc1cc(Oc2ccc3nc(NC(=O)C4CC4)sc3c2)ccc1F			Activity [6]: Active; Activity [7]: Active
6.29	6.10	O=C(CCc1cccc(C(F)(F)F)c1)Nc1cc(Oc2ccc3nc(NC(=O)C4CC4)sc3c2)ccc1F	> 50	6.19	
< 5.30	7.14	CCOC(=O)c1cccc(NC(=O)Nc2cc(Oc3ccc4nc(NC(=O)C5CC5)sc4c3)ccc2F)c1	> 50	5.11	Ratio [5]: > 69.4
		O=C(Nc1nc2ccc(Oc3ccc(F)c(NCc4ccc5c(c4)OCO5)c3)cc2s1)C1CC1		< 4.70	
		N#Cc1c(Oc2ccc(F)c(NC(=O)Cc3ccccc3)c2)ccc2nc(NC(=O)C3CC3)sc12		< 4.70	
